Laboratory results reported in ChEMBL document CHEMBL1131239, “Orally active benzamide antipsychotic agents with affinity for dopamine D2, serotonin 5-HT1A, and adrenergic alpha1 receptors” (J Med Chem, 1998).

Legend:
Rattus norvegicus [1] = assay: compound was tested for antipsychotic activity by conditioned avoidance response(CAR) assay in rats with a pretreatment period of 30 min upon intra peritoneal administration at a concentration of 2.5 mg/kg.; format: functional
Outline: (§1)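 Trained rats (N = 4) were run in 1-h sessions on two consecutive days, with the experimenter blind to drug and dose. Fed rats had food and water until placed in the test chambers. Fasted rats had no food overnight before the experiment.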

Rattus norvegicus [2] = assay: compound was tested for antipsychotic activity by conditioned avoidance response(CAR) assay in rats with a pretreatment period of 30 min upon intra peritoneal administration at a concentration of 5 mg/kg.; format: functional
Outline: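 Rat conditioned avoidance test modified from Martin et al. Trained rats (N = 4) were run in 1-h sessions on two consecutive days. Fed animals had food and water until placed in the test chambers. Dosing was ip with 30 min pretreatment, and activity was expressed as percent inhibition at the stated dose.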

Rattus norvegicus [3] = assay: compound was tested for antipsychotic activity by conditioned avoidance response(CAR) assay in rats with a pretreatment period of 30 min upon intra peritoneal administration at a concentration of 1 mg/kg.; format: functional; outline: as §1
Rattus norvegicus [4] = assay: compound was tested for antipsychotic activity by conditioned avoidance response(CAR) assay in rats with a pretreatment period of 240 min upon intra peritoneal administration at a concentration of 2.5 mg/kg.; format: functional; outline: as §1
[5] = molecular target: T1, 5-hydroxytryptamine receptor 1A (Rattus norvegicus, UniProt P19327); assay: Compound was evaluated for its binding affinity against 5-hydroxytryptamine 1A receptor from rat cerebral cortex; format: tissue-based
T1 sequence (P19327 whole entry): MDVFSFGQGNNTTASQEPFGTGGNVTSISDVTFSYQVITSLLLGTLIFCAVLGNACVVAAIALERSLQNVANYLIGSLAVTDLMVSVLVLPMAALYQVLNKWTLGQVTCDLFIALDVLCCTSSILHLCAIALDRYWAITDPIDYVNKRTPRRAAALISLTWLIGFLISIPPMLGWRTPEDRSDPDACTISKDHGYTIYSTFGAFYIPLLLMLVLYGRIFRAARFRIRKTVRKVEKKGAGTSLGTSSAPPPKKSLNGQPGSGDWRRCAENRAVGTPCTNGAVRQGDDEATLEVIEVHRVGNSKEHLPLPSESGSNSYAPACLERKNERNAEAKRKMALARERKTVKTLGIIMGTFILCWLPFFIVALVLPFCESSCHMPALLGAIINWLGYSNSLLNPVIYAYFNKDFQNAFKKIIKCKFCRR

Rattus norvegicus [6] = assay: compound was tested for antipsychotic activity by conditioned avoidance response(CAR) assay in rats with a pretreatment period of 30 min upon intra peritoneal administration at a concentration of 15 mg/kg.; format: functional
Rattus norvegicus [7] = assay: compound was tested for antipsychotic activity by conditioned avoidance response(CAR) assay in rats with a pretreatment period of 240 min upon peroral administration at a concentration of 20 mg/kg.; format: functional; conditions: route oral; outline: as §1
[8] = molecular target: T2, Adrenergic receptor alpha-1 (Rattus norvegicus, UniProt P15823+P23944+P43140); assay: Binding affinity against Alpha-1 adrenergic receptor from rat cerebral cortex; format: tissue-based
T2 sequence (P15823 whole entry): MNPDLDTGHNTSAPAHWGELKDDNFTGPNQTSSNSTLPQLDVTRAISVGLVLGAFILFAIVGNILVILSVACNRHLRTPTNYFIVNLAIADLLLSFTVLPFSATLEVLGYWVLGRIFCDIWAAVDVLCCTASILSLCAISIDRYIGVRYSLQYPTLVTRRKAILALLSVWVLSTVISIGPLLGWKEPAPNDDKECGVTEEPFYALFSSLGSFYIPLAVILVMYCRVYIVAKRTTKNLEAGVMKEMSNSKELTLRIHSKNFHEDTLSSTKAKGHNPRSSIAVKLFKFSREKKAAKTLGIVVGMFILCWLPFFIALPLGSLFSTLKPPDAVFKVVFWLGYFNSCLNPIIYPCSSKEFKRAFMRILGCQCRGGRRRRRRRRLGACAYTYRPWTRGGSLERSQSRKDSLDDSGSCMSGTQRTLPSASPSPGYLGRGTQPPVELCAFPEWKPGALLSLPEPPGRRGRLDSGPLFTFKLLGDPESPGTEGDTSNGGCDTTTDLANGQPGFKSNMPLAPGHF
T2 sequence (P23944 whole entry): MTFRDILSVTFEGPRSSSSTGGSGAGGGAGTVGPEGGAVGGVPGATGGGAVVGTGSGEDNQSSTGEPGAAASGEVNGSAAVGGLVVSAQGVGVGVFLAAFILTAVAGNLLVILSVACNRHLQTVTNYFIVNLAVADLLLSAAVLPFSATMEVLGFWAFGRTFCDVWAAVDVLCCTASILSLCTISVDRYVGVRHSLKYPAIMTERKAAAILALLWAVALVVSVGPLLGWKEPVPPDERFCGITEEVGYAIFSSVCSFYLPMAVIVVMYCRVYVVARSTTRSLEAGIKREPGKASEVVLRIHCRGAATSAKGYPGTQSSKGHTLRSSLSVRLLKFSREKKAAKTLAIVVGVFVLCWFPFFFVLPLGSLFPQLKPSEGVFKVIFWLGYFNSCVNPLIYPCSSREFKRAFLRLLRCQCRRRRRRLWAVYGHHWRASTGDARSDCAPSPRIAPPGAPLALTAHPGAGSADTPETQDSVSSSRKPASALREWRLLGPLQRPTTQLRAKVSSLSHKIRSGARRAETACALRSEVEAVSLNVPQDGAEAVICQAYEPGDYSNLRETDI
T2 sequence (P43140 whole entry): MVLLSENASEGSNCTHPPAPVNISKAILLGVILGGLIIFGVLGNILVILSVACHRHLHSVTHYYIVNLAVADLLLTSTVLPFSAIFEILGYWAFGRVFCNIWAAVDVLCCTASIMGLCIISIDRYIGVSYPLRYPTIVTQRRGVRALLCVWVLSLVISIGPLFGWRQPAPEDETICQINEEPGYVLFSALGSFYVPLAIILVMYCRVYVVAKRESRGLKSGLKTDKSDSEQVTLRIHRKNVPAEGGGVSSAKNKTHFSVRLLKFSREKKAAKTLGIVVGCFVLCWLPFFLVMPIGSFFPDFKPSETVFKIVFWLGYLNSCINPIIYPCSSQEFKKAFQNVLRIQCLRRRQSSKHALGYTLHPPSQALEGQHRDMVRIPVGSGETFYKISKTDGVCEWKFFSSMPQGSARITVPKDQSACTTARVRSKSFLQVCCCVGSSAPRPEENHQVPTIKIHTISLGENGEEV

Rattus norvegicus [9] = assay: Percent catalepsy in male Spargue-Dawley rat at pretreatment time 240 mins and when administered ip at dose 50 mg/kg; format: functional; conditions: route intraperitoneal
Outline: (§2)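 Catalepsy in rats, groups of five per drug treatment, scored blind to drug and dose. Each session included a saline or vehicle negative control and a haloperidol 2 mg/kg positive control. Deaths during the experiment were recorded in the catalepsy column as number dead out of five.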

Rattus norvegicus [10] = assay: compound was tested for antipsychotic activity by conditioned avoidance response(CAR) assay in rats with a pretreatment period of 60 min upon peroral administration at a concentration of 20 mg/kg.; format: functional; conditions: route oral
Rattus norvegicus [11] = assay: Percent catalepsy in male Spargue-Dawley rat at pretreatment time 60 mins and when administered ip at dose 50 mg/kg; format: functional; conditions: route intraperitoneal; outline: as §2

- Ki [5]: 2.1 nM
- Ki [8]: 4.4 nM
SMILES: CCN(CC)C(=O)c1cccc(CN2CCN(c3ccccc3OC(C)C)CC2)c1
- inhibition in vivo at 2.5 mg/kg (Rattus norvegicus [1]): -60%
- inhibition in vivo at 5 mg/kg (Rattus norvegicus [2]): -96.2%
- inhibition in vivo at 1 mg/kg (Rattus norvegicus [3]): -65.1%
- inhibition in vivo at 2.5 mg/kg (Rattus norvegicus [4]): -44.4%
- inhibition in vivo at 15 mg/kg (Rattus norvegicus [6]): -94.5%
- inhibition in vivo at 20 mg/kg (Rattus norvegicus [7]): -44.6%
- Catalepsy (Rattus norvegicus [9]): 36.8%
- inhibition in vivo at 20 mg/kg (Rattus norvegicus [10]): -93.4%
- Catalepsy (Rattus norvegicus [11]): 76.9%
